Source: PubChem BioAssay
Rows were chosen to be rich in hits. Some 9.6% of all compounds tested hit in one or more screens of this group.
Lmaj promast – Leishmania major promastigote growth inhibition. Leishmania major promastigotes, resazurin fluorescence viability. inhibition, % at 10 µM. actives 9% (n = 200,000). AID 1063; in the data active means inhibition above about 50%;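 further: promastigotes grown with compound for 44 hours at 28 °C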
BaF3 tox – counter-screen for JAK2V617F inhibitors: parental Ba/F3 viability inhibitors; CellTiter-Glo ATP luminescence; inhibition, % at 5.6 µM; actives 1.1% (n = 220,000); AID 1486;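 active means inhibition above a per-campaign cutoff, the mean inhibition of all tested compounds plus 3 SD, cut at about 27% in these data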
Ba/F3 V617F tox – loss of viability in JAK2V617F-driven Ba/F3 cells. Ba/F3 EpoR-JAK2V617F viability, ATP luminescence. inhibition, % at 5.6 µM. actives 1.1% (n = 220,000). AID 1446;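 active means inhibition above the campaign mean plus 3 SD over all tested compounds, cut at about 24% in these data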;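 further: cytokine-independent growth of Ba/F3 cells driven by EpoR plus mutant JAK2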
APP transl inh – APP translation inhibition; SH-SY5Y APP 5'UTR-luciferase reporter, luminescence; inhibition, % at 2 µM; actives 0.82% (n = 190,000); AID 1285;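 active means inhibition above a set limit, derived from the sample mean plus 3 SD, cut at about 45% in these data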
MT stabilizer – microtubule stabilization, imaging screen. % tubulin-high responders, % at 10 µM. actives 0.83% (n = 200,000). HeLa tubulin immunostaining HCS, 24 h; share of cells brighter than vehicle mean+2SD. AID 2205;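 active means plate Z-score above 3 for both tubulin-high and condensed-nucleus cell shares, with cell loss under 80%, at 10 µM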;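 further: anti alpha tubulin signal scored within the nucleus-defined area of each cell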
b-catenin transl – modulators of beta-catenin nuclear translocation | HeLa beta-catenin nuclear translocation, immunofluorescence imaging | nuclear translocation activity, % at 5 µM | actives 0.3% (n = 190,000);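 active means nuclear translocation activity above 50% at 5 µM, with a well cell count of 50 or more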;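 further: per-cell ratio of nuclear to cytoplasmic median beta-catenin stain intensity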
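System: HeLa cells, endogenous beta-catenin; compound dosing: 5 µM primary single dose, 0.1% DMSO, 0.02–20 µM confirmation series; incubation: 24 h compound exposure at 37°C, 5% CO2; signal: beta-catenin immunofluorescence imaging with DAPI; evaluation: % activation, nuclear-to-cytoplasmic median beta-catenin signal ratio per cell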
Numbers stand for hits.

Screening O=C(Nc1cccc(S(=O)(=O)N2CCCCCC2)c1)c1cc(=O)c2ccccc2o1 returned Lmaj promast inactive, BaF3 tox inactive, Ba/F3 V617F tox inactive, APP transl inh inactive, MT stabilizer inactive and b-catenin transl inactive.
O=C(c1cccc([N+](=O)[O-])c1)N1CCN(c2cccc(Cl)c2)CC1 was read as Lmaj promast inactive, BaF3 tox inactive, Ba/F3 V617F tox inactive, APP transl inh inactive, MT stabilizer 27 and b-catenin transl inactive.
For CCOC(=O)c1nc(Nc2ccc(N3CCC(C)CC3)cc2)c2ccccc2n1 the results were Lmaj promast 53, BaF3 tox inactive, Ba/F3 V617F tox inactive, APP transl inh inactive, MT stabilizer inactive and b-catenin transl inactive.
CC(CC(=O)Nc1nncs1)c1ccccc1 (centres undefined) was read as Lmaj promast inactive, BaF3 tox inactive, Ba/F3 V617F tox inactive, APP transl inh inactive and MT stabilizer inactive.
Screening Cc1oc2c(CN3CCOCC3)c(O)ccc2c(=O)c1-c1ccc(Cl)cc1 returned BaF3 tox 47.8, Ba/F3 V617F tox 41.0 and b-catenin transl inactive.
C/C(=N\NC(=O)CN(c1ccccc1Br)S(C)(=O)=O)c1ccc2c(c1)OCCO2 was read as Lmaj promast 51, BaF3 tox inactive, Ba/F3 V617F tox inactive, APP transl inh inactive, MT stabilizer inactive and b-catenin transl inactive.
Cc1cc(C)c2c(N)c(C(=O)C(C)(C)C)sc2n1 was read as Lmaj promast 97, BaF3 tox inactive, Ba/F3 V617F tox inactive, APP transl inh inactive, MT stabilizer inactive and b-catenin transl inactive.
For CCc1ccc(C2=CC(c3cc(Br)ccc3F)n3ncnc3N2)cc1 (centres undefined) the results were Lmaj promast inactive, BaF3 tox inactive, Ba/F3 V617F tox inactive, APP transl inh inactive, MT stabilizer 30 and b-catenin transl inactive.
Screening CCOc1ccc(NC(=S)NC2CC3CCC(C2)N3Cc2ccco2)cc1 (centres undefined) returned Lmaj promast 68, BaF3 tox inactive, Ba/F3 V617F tox inactive, APP transl inh inactive, MT stabilizer inactive and b-catenin transl inactive.
`O=C(COc1ccccc1)N1CCN=C1SCc1ccc(F)cc1` gave BaF3 tox inactive, Ba/F3 V617F tox inactive and b-catenin transl inactive.
Screening Fc1cccc(CN2CCN(Cc3nc(-c4cnccn4)no3)CC2)c1 returned Lmaj promast inactive, BaF3 tox inactive, Ba/F3 V617F tox inactive, APP transl inh inactive, MT stabilizer inactive and b-catenin transl inactive.
For CN(Cc1ccccc1)C(=O)COC(=O)c1cc(NS(=O)(=O)c2cccs2)ccc1O the results were Lmaj promast inactive, BaF3 tox inactive, Ba/F3 V617F tox inactive, APP transl inh inactive, MT stabilizer inactive and b-catenin transl inactive.
Cc1cccc(C(=O)CC(=O)c2cc(Cl)ccc2O)c1 was read as Lmaj promast 99, BaF3 tox inactive, Ba/F3 V617F tox inactive, APP transl inh inactive, MT stabilizer inactive and b-catenin transl inactive.
For O=C(NCCNc1ccc(Cl)cc1[N+](=O)[O-])c1cccnc1 the results were Lmaj promast inactive, BaF3 tox inactive, Ba/F3 V617F tox inactive, APP transl inh inactive, MT stabilizer inactive and b-catenin transl inactive.
`CCOC(=O)c1cc(-c2ccc(C)cc2)nc2nc(SC)[nH]c(=O)c12` gave Lmaj promast 56.0, BaF3 tox inactive, Ba/F3 V617F tox inactive, APP transl inh inactive, MT stabilizer inactive and b-catenin transl inactive.
Screening CC(C)C(=O)NS(=O)(=O)c1ccc(NS(C)(=O)=O)cc1 returned BaF3 tox inactive, Ba/F3 V617F tox inactive and b-catenin transl inactive.
For CCCCOCCCNC(=O)N[C@H](C(=O)OC)C(C)CC (some centres undefined) the results were BaF3 tox inactive, Ba/F3 V617F tox inactive and b-catenin transl inactive.
For CCOC(=O)Cn1nc(-c2ccc(Cl)cc2)cc1N the results were Lmaj promast 55, BaF3 tox inactive, Ba/F3 V617F tox inactive, APP transl inh inactive and MT stabilizer inactive.
Screening Cc1cc(C(=O)COc2ccccc2Cl)c(C)n1-c1ccc2c(c1)OCO2 returned Lmaj promast inactive, BaF3 tox inactive, Ba/F3 V617F tox inactive, APP transl inh inactive, MT stabilizer inactive and b-catenin transl inactive.
`O=C1C2C3CCC(C3)C2C(=O)N1Cc1ccccc1` (centres undefined) gave Lmaj promast 57, BaF3 tox inactive, Ba/F3 V617F tox inactive, APP transl inh inactive, MT stabilizer inactive and b-catenin transl inactive.
Screening CCCCn1c(/N=C/c2ccccc2NS(=O)(=O)c2ccc(C)cc2)nc2ccccc21 returned Lmaj promast 77, BaF3 tox inactive, Ba/F3 V617F tox inactive, APP transl inh inactive, MT stabilizer inactive and b-catenin transl inactive.
Screening CCOC(=O)CSc1nnc2n(Cc3ccccc3)c(=O)c3c4c(sc3n12)CCC4 returned Lmaj promast inactive, BaF3 tox inactive, Ba/F3 V617F tox inactive, APP transl inh inactive, MT stabilizer inactive and b-catenin transl inactive.
`CN(C)CCN(C(=O)c1ccc(N2C(=O)CCC2=O)cc1)c1nc2cc3c(cc2s1)OCCO3` gave Lmaj promast inactive, BaF3 tox inactive, Ba/F3 V617F tox inactive, APP transl inh inactive, MT stabilizer inactive and b-catenin transl inactive.
For COc1ccc(Nc2nc(N3CCCCC3)nc3ccccc23)c(OC)c1 the results were Lmaj promast 97.2, BaF3 tox inactive, Ba/F3 V617F tox inactive, APP transl inh inactive and MT stabilizer inactive.
Screening Cc1cccc(/C=C\c2nc3ccccc3c(=O)[nH]2)c1 returned Lmaj promast inactive, BaF3 tox inactive, Ba/F3 V617F tox inactive, APP transl inh inactive, MT stabilizer 12.4 and b-catenin transl inactive.
`COc1ccc(-n2c(N3CCN(C)CC3)nc3sc4c(c3c2=O)CCCCC4)cc1` gave Lmaj promast 100, BaF3 tox inactive, Ba/F3 V617F tox inactive, APP transl inh inactive, MT stabilizer inactive and b-catenin transl inactive.
For Cc1ccc2nc(NC(=O)c3ccc(OCC4CCCO4)cc3)sc2c1 (centres undefined) the results were Lmaj promast inactive, BaF3 tox inactive, Ba/F3 V617F tox inactive, APP transl inh inactive, MT stabilizer inactive and b-catenin transl inactive.
O=C(NCc1ccccc1Cl)NCc1ccccc1Cl was read as BaF3 tox inactive, Ba/F3 V617F tox inactive and b-catenin transl inactive.
For COC(=O)NNC(=S)NCc1ccc(C)cc1 the results were Lmaj promast inactive, BaF3 tox inactive, Ba/F3 V617F tox inactive, APP transl inh inactive, MT stabilizer inactive and b-catenin transl inactive.
Screening COc1ccccc1C/C(N)=N/OC(=O)c1ccco1 returned Lmaj promast inactive, BaF3 tox inactive, Ba/F3 V617F tox inactive, APP transl inh inactive, MT stabilizer inactive and b-catenin transl inactive.
`CCn1c(CNc2cccc(C(F)(F)F)c2)n[nH]c1=S` gave Lmaj promast inactive, BaF3 tox inactive, Ba/F3 V617F tox inactive, APP transl inh inactive, MT stabilizer inactive and b-catenin transl inactive.
